From ChEMBL document CHEMBL4261483, “Synthesis and biological evaluation of memantine nitrates as a potential treatment for neurodegenerative diseases” (Medchemcomm, 2017)
pEC50: −log10 of the molar value. Active and inactive are the calls of the source. No cut-off for these calls is given here.

How the values were obtained:
[1] = tested on: Cerebellar granule neurone; assay: Neuroprotective activity against glutamate-induced excitotoxicity in mouse primary cerebellar granule neurons assessed as increase in cell viability preincubated for 2 hrs followed by glutamate challenge measured after 24 hrs by MTT assay; assay type: functional
[2] = tested on: Cerebellar granule neurone; assay: Cytotoxicity against mouse primary cerebellar granule neurons assessed as decrease in cell viability at 100 uM after 24 hrs by MTT assay
[3] = tested on: Cerebellar granule neurone; assay: Neuroprotective activity against glutamate-induced excitotoxicity in mouse primary cerebellar granule neurons assessed as increase in cell viability up to 10 uM preincubated for 2 hrs followed by glutamate challenge measured after 24 hrs by MTT assay; assay type: functional
Aorta [4] = assay: Vasodilating activity in Sprague-Dawley rat aortic ring precontracted with phenylephrine in presence of endothelium; assay type: functional, tissue-based; details: for pEC50: Rattus norvegicus, Sprague-Dawley, Aorta
Aorta [5] = assay: Vasodilating activity in Sprague-Dawley rat aortic ring precontracted with phenylephrine in absence of endothelium; assay type: functional, tissue-based; details: for pEC50: Rattus norvegicus, Sprague-Dawley, Aorta
[6] = tested on: Cerebellar granule neurone; assay: Neuroprotective activity against glutamate-induced excitotoxicity in mouse primary cerebellar granule neurons assessed as increase in cell viability at 1 uM preincubated for 2 hrs followed by glutamate challenge measured after 24 hrs by MTT assay; assay type: functional
Cortical neurone [7] = assay: Neuroprotective activity against glutamate-induced neuronal damage in rat cortical neurons assessed as decrease in formation of hydroxy radicals at 5 uM preincubated for 2 hrs followed by glutamate challenge measured after 12 hrs by HPF dye-based fluorescence assay; assay type: functional, cell-based
Method in brief: (§1)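 Cortical neurons pretreated 2 h with compound, then exposed to 200 μM glutamate for 12 h in its presence. Probes added for a further 30 min: H2DCF-DA 5 μM (H2O2), HPF 10 μM (·OH), DHE 5 μM (superoxide), DAF-FM 5 μM (NO), DHR123 10 μM (peroxynitrite). Intracellular fluorescence measured.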

Cortical neurone [8] = assay: Neuroprotective activity against glutamate-induced neuronal damage in rat cortical neurons assessed as decrease in intracellular calcium influx at 5 uM preincubated for 5 min followed by glutamate challenge measured over 280 secs by Fluo-3/AM dye-based fluorescence assay; assay type: functional, cell-based
Method in brief: (§2)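 Cortical neurons loaded with Fluo-3/AM (5 μM) for 30 min at 37 °C, then held in HBSS for 30 min at room temperature. Dye washed out, compound applied for 5 min, and cells imaged with a 20× objective to follow calcium influx.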

Cortical neurone [9] = assay: Neuroprotective activity against glutamate-induced neuronal damage in rat cortical neurons assessed as increase in cell viability at 5 uM preincubated for 2 hrs followed by glutamate challenge measured after 24 hrs by […]/propidium iodide staining-based inverted fluorescence microscopic method; assay type: functional
Method in brief: (§3)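 Rat primary cortical neurons given compound for 2 h, then 200 μM glutamate for 24 h in its presence. Viability by FDA/PI double staining, with live cells green (FDA) and dead cells red (PI), scored from fluorescence images. Memantine 5 μM used as positive control.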

Cortical neurone [10] = assay: Neuroprotective activity against glutamate-induced neuronal damage in rat cortical neurons assessed as decrease in H2O2 formation at 5 uM preincubated for 2 hrs followed by glutamate challenge measured after 12 hrs by H2DCF-DA dye-based fluorescence assay; assay type: functional, cell-based; method in brief: as §1
Cortical neurone [11] = assay: Neuroprotective activity against glutamate-induced neuronal damage in rat cortical neurons assessed as decrease in formation of superoxide anions at 5 uM preincubated for 2 hrs followed by glutamate challenge measured after 12 hrs by DHE dye-based fluorescence assay; assay type: functional, cell-based; method in brief: as §1
Cortical neurone [12] = assay: Neuroprotective activity against glutamate-induced neuronal damage in rat cortical neurons assessed as decrease in formation of nitric oxide at 5 uM preincubated for 2 hrs followed by glutamate challenge measured after 12 hrs by DAF-FM dye-based fluorescence assay; assay type: functional, cell-based; method in brief: as §1
Cortical neurone [13] = assay: Neuroprotective activity against glutamate-induced neuronal damage in rat cortical neurons assessed as decrease in formation of peroxynitrite at 5 uM preincubated for 2 hrs followed by glutamate challenge measured after 12 hrs by DHR123 dye-based fluorescence assay; assay type: functional, cell-based; method in brief: as §1
Cortical neurone [14] = assay: Neuroprotective activity in rat cortical neurons assessed as inhibition of glutamate-induced decrease in mitochondrial membrane potential at 5 uM preincubated for 2 hrs followed by glutamate challenge measured after 12 hrs by JC1 staining-based fluorescence assay; assay type: functional, cell-based
Method in brief: (§4)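 Cortical neurons given compound for 2 h, then 200 μM glutamate for 12 h without compound removal. Fluorescence read at 488 nm excitation with dual emission at 529/590 nm.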

Cortical neurone [15] = assay: Neuroprotective activity against glutamate-induced neuronal damage in rat cortical neurons assessed as decrease in H2O2 formation preincubated for 2 hrs followed by glutamate challenge measured after 12 hrs by H2DCF-DA dye-based fluorescence assay; assay type: functional, cell-based; method in brief: as §1
Cortical neurone [16] = assay: Neuroprotective activity against glutamate-induced neuronal damage in rat cortical neurons assessed as decrease in formation of superoxide anions preincubated for 2 hrs followed by glutamate challenge measured after 12 hrs by DHE dye-based fluorescence assay; assay type: functional, cell-based; method in brief: as §1
Cortical neurone [17] = assay: Neuroprotective activity against glutamate-induced neuronal damage in rat cortical neurons assessed as decrease in formation of hydroxy radicals preincubated for 2 hrs followed by glutamate challenge measured after 12 hrs by HPF dye-based fluorescence assay; assay type: functional, cell-based; method in brief: as §1
Cortical neurone [18] = assay: Neuroprotective activity against glutamate-induced neuronal damage in rat cortical neurons assessed as decrease in formation of nitric oxide preincubated for 2 hrs followed by glutamate challenge measured after 12 hrs by DAF-FM dye-based fluorescence assay; assay type: functional, cell-based; method in brief: as §1
Cortical neurone [19] = assay: Neuroprotective activity in rat cortical neurons assessed as inhibition of glutamate-induced decrease in mitochondrial membrane potential at 5 to 45 uM preincubated for 2 hrs followed by glutamate challenge measured after 12 hrs by JC1 staining-based fluorescence assay; assay type: functional, cell-based; method in brief: as §4
Cortical neurone [20] = assay: Neuroprotective activity against glutamate-induced neuronal damage in rat cortical neurons assessed as increase in cell viability preincubated for 2 hrs followed by glutamate challenge measured after 24 hrs by […]/propidium iodide staining-based inverted fluorescence microscopic method; assay type: functional; method in brief: as §3
Cortical neurone [21] = assay: Neuroprotective activity against glutamate-induced neuronal damage in rat cortical neurons assessed as decrease in formation of peroxynitrite preincubated for 2 hrs followed by glutamate challenge measured after 12 hrs by DHR123 dye-based fluorescence assay; assay type: functional, cell-based; method in brief: as §1
Cortical neurone [22] = assay: Neuroprotective activity against glutamate-induced neuronal damage in rat cortical neurons assessed as increase in cell viability preincubated for 2 hrs followed by glutamate challenge measured after 24 hrs by MTT assay; assay type: functional, cell-based
Method in brief: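 Rat primary cortical neurons treated with compound for 2 h, then exposed to 200 μM glutamate for another 24 h without compound removal. Viability by MTT assay. Memantine 5 μM served as positive control.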

Cortical neurone [23] = assay: Neuroprotective activity against glutamate-induced neuronal damage in rat cortical neurons assessed as decrease in intracellular calcium influx at 15 uM preincubated for 5 min followed by glutamate challenge measured over 280 secs by Fluo-3/AM dye-based fluorescence assay; assay type: functional, cell-based; method in brief: as §2

Row | Structure (SMILES) | pEC50 [1] | Activity [2] | Activity [3] | Emax (Aorta [4]) | pEC50 (Aorta [4]) | Emax (Aorta [5]) | pEC50 (Aorta [5]) | Activity [6] | other results
1 | CCCC12CC3CC(N)(C1)CC(CO[N+](=O)[O-])(C3)C2 (stereo unspecified) | 4.42 | Toxic | Active | – | – | – | – | – | –
2 | CCC12CC3CC(N)(C1)CC(CCCO[N+](=O)[O-])(C3)C2 (stereo unspecified) | 4.45 | Toxic | – | 95% | 4.61 | 89.8% | 4.57 | Active | –
3 | CC12CC3CC(N)(C1)CC(O[N+](=O)[O-])(C3)C2 (stereo unspecified) | 4.61 | – | Active | – | – | – | – | – | –
4 | CC12CC3CC(N)(C1)CC(CO[N+](=O)[O-])(C3)C2 (stereo unspecified) | 4.60 | – | Active | – | – | – | – | – | –
5 | CCC12CC3CC(N)(C1)CC(O[N+](=O)[O-])(C3)C2 (stereo unspecified) | 4.81 | – | – | 39.5% | – | 42% | 3.83 | Active | –
6 | CC(CO[N+](=O)[O-])CC12CC3CC(N)(C1)CC(CC(C)CO[N+](=O)[O-])(C3)C2 (stereo unspecified) | 4.27 | Toxic | – | 100% | 4.50 | 95.8% | 4.44 | Active | –
7 | NC12CC3CC(CO[N+](=O)[O-])(C1)CC(CO[N+](=O)[O-])(C3)C2 | 4.72 | – | – | 96.8% | 4.26 | 90.5% | 4.20 | Active | –
8 | CCC12CC3CC(N)(C1)CC(CC(C)CO[N+](=O)[O-])(C3)C2 (stereo unspecified) | 4.26 | Toxic | Active | – | – | – | – | – | –
9 | NC12CC3CC(CCCO[N+](=O)[O-])(C1)CC(CCCO[N+](=O)[O-])(C3)C2 | 4.40 | Toxic | – | 97.7% | 4.61 | 95.4% | 4.46 | Active | –
10 | CC12CC3CC(N)(C1)CC(CCCO[N+](=O)[O-])(C3)C2 (stereo unspecified) | 4.40 | Toxic | Active | – | – | – | – | – | –
11 | CC12CC3CC(C)(C1)CC(N)(C3)C2 [MEMANTINE] | 5.61 | – | – | – | – | – | – | Active | Activity (Cortical neurone [7]): Active; Activity (Cortical neurone [8]): Active; Activity (Cortical neurone [9]): Active; Activity (Cortical neurone [10]): Active; Activity (Cortical neurone [11]): Active; Activity (Cortical neurone [12]): Active; Activity (Cortical neurone [13]): Active; inhibition (Cortical neurone [14]): Active
12 | CC(CC12CC3CC(N)(C1)CC(CC(C)O[N+](=O)[O-])(C3)C2)O[N+](=O)[O-] (stereo unspecified) | 4.37 | Toxic | Active | – | – | – | – | – | –
13 | NC12CC3CC(CCO[N+](=O)[O-])(C1)CC(CCO[N+](=O)[O-])(C3)C2 | 4.59 | Toxic | Active | 102% | 4.44 | 99.4% | 4.24 | – | –
14 | CCCC12CC3CC(N)(C1)CC(CCCO[N+](=O)[O-])(C3)C2 (stereo unspecified) | 4.24 | Toxic | Active | – | – | – | – | – | –
15 | CCCC12CC3CC(N)(C1)CC(O[N+](=O)[O-])(C3)C2 (stereo unspecified) | 4.77 | – | – | 52% | – | 61.7% | 4.02 | Active | –
16 | CCC12CC3CC(N)(C1)CC(CC(C)O[N+](=O)[O-])(C3)C2 (stereo unspecified) | 4.23 | Toxic | Active | – | – | – | – | – | –
17 | CCC12CC3CC(N)(C1)CC(CO[N+](=O)[O-])(C3)C2 (stereo unspecified) | 4.97 | – | – | 101% | 4.33 | 98.2% | 4.30 | Active | Activity (Cortical neurone [15]): Dose-dependent effect; Activity (Cortical neurone [16]): Dose-dependent effect; Activity (Cortical neurone [17]): Dose-dependent effect; Activity (Cortical neurone [18]): Dose-dependent effect; inhibition (Cortical neurone [19]): Active; Activity (Cortical neurone [20]): Dose-dependent effect; Activity (Cortical neurone [21]): Dose-dependent effect; Activity (Cortical neurone [22]): Dose-dependent effect; Activity (Cortical neurone [23]): Active
